Active and inactive are the calls of the source. No cut-off for these calls is given here.
Legend:
HepG2 [1] = experiment: Induction of apoptosis in human HepG2 cells assessed as cell population with mitochondrial membrane potential loss at 0.25 uM measured after 48 hrs by JC-1 staining based flow cytometry (reference value: 1.49%); type: functional
Outline: (§1)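 HepG-2 cells were exposed 48 h to 0.0625, 0.125 or 0.25 µM or to vehicle, then washed in PBS and stained with JC-1 in the dark. Red aggregate versus green monomer fluorescence was measured by flow cytometry to give the percentages of cells with healthy versus collapsed mitochondrial membrane potential.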

HepG2 [2] = experiment: Cell cycle arrest in human HepG2 cells assessed as G1 phase accumulation at 0.125 uM after 48 hrs in presence of hemoglobin by propidium iodide staining based flow cytometry (reference value: 52.93%); type: functional
HepG2 [3] = experiment: Cell cycle arrest in human HepG2 cells assessed as G1 phase accumulation at 0.25 uM after 48 hrs in presence of hemoglobin by propidium iodide staining based flow cytometry (reference value: 52.93%); type: functional
HepG2 [4] = experiment: Induction of apoptosis in human HepG2 cells assessed as cell population with intact mitochondrial membrane potential at 0.25 uM measured after 48 hrs by JC-1 staining based flow cytometry (reference value: 98.51%); type: functional; outline: as §1
PC-3 = experiment: Antiproliferative activity against human PC3 cells after 72 hrs by MTT assay; type: functional, cell-based; details: PC-3, 72 h
Outline: (§2)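 MTT assay. Cells were seeded and grown 24 h at 37 °C in 5% CO2, then exposed to compound or left untreated for 72 h. MTT (5 mg/mL stock) was added for 4 h and the formazan dissolved in DMSO. OD was read at 570 nm. IC50 is the concentration giving 50% growth inhibition, reported as mean ± SD of three independent experiments. Vehicle reference was 0.1% DMSO.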

HepG2 [5] = experiment: Cell cycle arrest in human HepG2 cells assessed as G2 phase accumulation at 0.0625 uM after 48 hrs in presence of hemoglobin by propidium iodide staining based flow cytometry (reference value: 10.67%); type: functional
HepG2 [6] = experiment: Induction of apoptosis in human HepG2 cells assessed as late apoptotic cells at 0.0625 uM after 48 hrs in presence of hemoglobin by Annexin V-APC/7-AAD staining based flow cytometry (reference value: 3.36%); type: functional
HepG2 [7] = experiment: Cell cycle arrest in human HepG2 cells assessed as G2 phase accumulation at 0.125 uM after 48 hrs in presence of hemoglobin by propidium iodide staining based flow cytometry (reference value: 10.67%); type: functional
HepG2 [8] = experiment: Induction of apoptosis in human HepG2 cells assessed as viable cells at 0.25 uM after 48 hrs by Annexin V-APC/7-AAD staining based flow cytometry (reference value: 91.07%); type: functional; details: HepG2, 48 h, read-out: Activity
HepG2 [9] = experiment: Cell cycle arrest in human HepG2 cells assessed as G1 phase accumulation at 0.0625 uM after 48 hrs by propidium iodide staining based flow cytometry (reference value: 32.74%); type: functional
Outline: (§3)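 HepG-2 cells were plated and grown 24 h at 37 °C, then treated 48 h at 0, 0.0625, 0.125 or 0.25 µM, with 0.1% DMSO as control. Cells were fixed overnight in 70% ethanol at 4 °C, treated with RNase A and stained with propidium iodide. DNA content was measured by flow cytometry to give cell-cycle phase distribution.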

HepG2 [10] = experiment: Induction of apoptosis in human HepG2 cells assessed as early apoptotic cells at 0.125 uM after 48 hrs by […] based flow cytometry (reference value: 3.18%); type: functional
HepG2 [11] = experiment: Antiproliferative activity against human HepG2 cells after 72 hrs by MTT assay; type: functional, cell-based; details: HepG2, 72 h; outline: as §2
HepG2 [12] = experiment: Induction of apoptosis in human HepG2 cells assessed as necrotic cells at 0.125 uM after 48 hrs by Annexin V-APC/7-AAD staining based flow cytometry (reference value: 2.40%); type: functional
HepG2 [13] = experiment: Induction of apoptosis in human HepG2 cells assessed as late apoptotic cells at 0.0625 uM after 48 hrs by […] based flow cytometry (reference value: 3.36%); type: functional
HepG2 [14] = experiment: Cell cycle arrest in human HepG2 cells assessed as G1 phase accumulation at 0.0625 uM after 48 hrs in presence of hemoglobin by propidium iodide staining based flow cytometry (reference value: 52.93%); type: functional
HepG2 [15] = experiment: Cell cycle arrest in human HepG2 cells assessed as S phase accumulation at 0.125 uM after 48 hrs in presence of hemoglobin by propidium iodide staining based flow cytometry (reference value: 36.40%); type: functional
[16] = Drug metabolism in human HepG2 cells assessed as NO release by measuring nitrite formation at 100 uM after 1 hr by Griess assay; type: ADME, cell-based; details: hepg2, 1 h
Outline: (§4)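 HepG-2 or L-02 cells were exposed to 100 µM of each compound for 60 min and then harvested. Lysates were mixed with Griess reagent for 10 min at 37 °C and absorbance was read at 550 nm. NO release is expressed as nitrite, reported as mean ± SD of three independent experiments.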

HepG2 [17] = experiment: Induction of apoptosis in human HepG2 cells assessed as necrotic cells at 0.25 uM after 48 hrs by Annexin V-APC/7-AAD staining based flow cytometry (reference value: 2.40%); type: functional
HepG2 [18] = experiment: Downregulation of Bcl-xl level in human HepG2 cells up to 0.25 uM after 48 hrs by Western blot method; type: functional, cell-based
Outline: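 HepG-2 cells were exposed 48 h to 0, 0.0625, 0.125 or 0.25 µM and lysed on ice for 20 min. Equal protein loads were run on 12% SDS-PAGE and transferred to PVDF. Membranes were probed overnight at 4 °C with primary antibodies, then with HRP-conjugated secondaries, and detected by ECL chemiluminescence.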

HepG2 [19] = experiment: Induction of apoptosis in human HepG2 cells assessed as early apoptotic cells at 0.25 uM after 48 hrs by […] based flow cytometry (reference value: 3.18%); type: functional
HepG2 [20] = experiment: Induction of apoptosis in human HepG2 cells assessed as viable cells at 0.0625 uM after 48 hrs by Annexin V-APC/7-AAD staining based flow cytometry (reference value: 91.07%); type: functional; details: HepG2, 48 h, read-out: Activity
HepG2 [21] = experiment: Induction of apoptosis in human HepG2 cells assessed as late apoptotic cells at 0.25 uM after 48 hrs in presence of hemoglobin by Annexin V-APC/7-AAD staining based flow cytometry (reference value: 3.36%); type: functional
HepG2 [22] = experiment: Induction of apoptosis in human HepG2 cells assessed as early apoptotic cells at 0.0625 uM after 48 hrs by […] based flow cytometry (reference value: 3.18%); type: functional
HepG2 [23] = experiment: Induction of apoptosis in human HepG2 cells assessed as late apoptotic cells at 0.125 uM after 48 hrs in presence of hemoglobin by Annexin V-APC/7-AAD staining based flow cytometry (reference value: 3.36%); type: functional
L02 = experiment: Cytotoxicity against human L02 cells assessed as reduction in cell viability after 72 hrs by MTT assay; type: cell-based; details: L02, 72 h; outline: as §2
HepG2 [24] = experiment: Cell cycle arrest in human HepG2 cells assessed as G1 phase accumulation at 0.125 uM after 48 hrs by propidium iodide staining based flow cytometry (reference value: 32.74%); type: functional; outline: as §3
[25] = Drug metabolism in human L02 cells assessed as NO release by measuring nitrite formation at 100 uM after 1 hr by Griess assay; type: ADME, cell-based; details: l02, 1 h; outline: as §4

In the case of C[C@H]1CCC/C=C/[C@@H]2C[C@H](OC(=O)CCCC(=O)OCCOc3no[n+]([O-])c3S(=O)(=O)c3ccccc3)C[C@H]2[C@H](OC(=O)CCCC(=O)OCCOc2no[n+]([O-])c2S(=O)(=O)c2ccccc2)/C=C/C(=O)O1, the Activity (HepG2 [1]) is reported as 60.14%, the Activity (HepG2 [2]) is reported as 63.24% and the Activity (HepG2 [3]) is reported as 72.34%. For the same molecule, the Activity (HepG2 [4]) was 39.86%, the IC50 (PC-3) was 25 nM and the Activity (HepG2 [5]) was 7.2%. For the same molecule, the Activity (HepG2 [6]) was 6.68%, the Activity (HepG2 [7]) was 6.22% and the viability at 0.25 µM (HepG2 [8]) was 39.3%. For the same molecule, the Activity (HepG2 [9]) was 32.84%, the Activity (HepG2 [10]) was 13.23% and the IC50 (HepG2 [11]) was 180 nM. It also gave an Activity (HepG2 [12]) of 2.4%, an Activity (HepG2 [13]) of 11.76% and an Activity (HepG2 [14]) of 68.06%. It also gave an Activity (HepG2 [15]) of 30.54%, a Drug metabolism [16] of 98.5 µM and an Activity (HepG2 [17]) of 5.47%. The Activity (HepG2 [18]) was “Active”, the Activity (HepG2 [19]) was 15.03% and the viability at 0.0625 µM (HepG2 [20]) was 82.1%. The Activity (HepG2 [21]) was 12.24%, the Activity (HepG2 [22]) was 3.1% and the Activity (HepG2 [23]) was 9.87%. It also gave an IC50 (L02) of 6 µM, an Activity (HepG2 [24]) of 31.78% and a Drug metabolism [25] of 22.4 µM.
